The text below walks through data of ChEMBL document CHEMBL1145341, “Synthesis and biological evaluation of bisindenoisoquinolines as topoisomerase I inhibitors” (2006).

Activity calls are given as the source filed them. No cut-off for these calls is given here.

Experiment [1] has as its system HCT-116. The experiment in a line: Antiproliferative activity against human HCT116 cell line. The format is functional.
The subject of experiment [2] is OVCAR-3. The experiment in a line: Antiproliferative activity against human OVCAR-3 cell line. Type of experiment: functional.
In experiment [3] the test system is MDA-MB-435. Put plainly: Antiproliferative activity against human MDA-MB-435 cell line. The format is functional.
Experiment [4] deals with SF-539. The experiment in a line: Antiproliferative activity against human SF539 cell line. The format is functional.
Experiment [5] relates to SN12C. The experiment in a line: Antiproliferative activity against human SN12C cell line. The format is functional.
In experiment [6] the test system is HOP-62. Put plainly: Antiproliferative activity against human HOP62 cell line. The format is functional.
The subject of experiment [7] is Panel (12 tumour cell lines). The experiment in a line: Net cell kill in ip dosed mouse implanted with 12 human tumor cell lines. Type of experiment: functional, organism-based.
For experiment [8], the system named is UACC-62. The experiment in a line: Antiproliferative activity against human UACC62 cell line. Type of experiment: functional.
In experiment [9] the target is T1, DNA topoisomerase 1 (Homo sapiens) (UniProt P11387).
T1 sequence (whole entry): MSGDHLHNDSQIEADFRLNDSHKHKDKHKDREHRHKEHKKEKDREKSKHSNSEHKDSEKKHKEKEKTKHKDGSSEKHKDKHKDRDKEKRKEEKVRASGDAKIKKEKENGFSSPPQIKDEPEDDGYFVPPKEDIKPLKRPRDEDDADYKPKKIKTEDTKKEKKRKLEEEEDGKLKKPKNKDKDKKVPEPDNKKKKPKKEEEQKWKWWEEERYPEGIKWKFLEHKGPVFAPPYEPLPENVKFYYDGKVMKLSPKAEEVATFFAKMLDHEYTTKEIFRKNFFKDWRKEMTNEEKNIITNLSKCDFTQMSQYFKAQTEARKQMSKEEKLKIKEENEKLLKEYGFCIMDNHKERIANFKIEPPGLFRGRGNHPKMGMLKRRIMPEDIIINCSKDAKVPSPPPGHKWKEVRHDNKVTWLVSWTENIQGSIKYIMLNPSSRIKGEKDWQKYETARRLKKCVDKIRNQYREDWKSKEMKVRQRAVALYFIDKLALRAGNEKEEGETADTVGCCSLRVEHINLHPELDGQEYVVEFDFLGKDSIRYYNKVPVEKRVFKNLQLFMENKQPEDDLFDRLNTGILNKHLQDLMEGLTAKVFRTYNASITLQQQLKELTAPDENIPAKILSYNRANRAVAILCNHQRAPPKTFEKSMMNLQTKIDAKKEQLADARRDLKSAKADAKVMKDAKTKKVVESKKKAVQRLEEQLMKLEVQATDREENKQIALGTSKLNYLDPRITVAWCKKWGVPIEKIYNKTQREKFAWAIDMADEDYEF
The experiment in a line: Inhibition of human recombinant Top1-mediated DNA cleavage upto 10 uM. An outline of the steps: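 Baculovirus-purified human recombinant Top1. Substrate: 161 bp PvuII/HindIII fragment of pBluescript SK(-), 3′-end labeled with [α-32P]-dGTP by Klenow fill-in, about 50 000 dpm per reaction. Compounds up to 10 µM, 22 °C for 30 min; stopped with 0.5% SDS (final). Denaturing 16% polyacrylamide/7 M urea gels, phosphorimaging. Cleavage scored semiquantitatively (+ to ++++) against a reference indenoisoquinoline and 1 µM camptothecin.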

In experiment [10] the test system is DU-145. The experiment in a line: Antiproliferative activity against human DU145 cell line. Type of experiment: functional.

In general, GI50 refers to the concentration at which growth is held to half of that of the control. Lower therefore signals more potent growth inhibition. Turning to `O=C1c2ccccc2-c2c1c1ccccc1c(=O)n2CCCNCCCCNCCCn1c2c(c3ccccc3c1=O)C(=O)c1ccccc1-2`, the GI50 in [1] is less than 5 nM; in experiment [2], 135 nM; in experiment [3], 676 nM; in [4], 251 nM; in [5] it was less than 5 nM; in [6], 525 nM. The figures for the GI50 in experiment [8] and in experiment [10] were 562 nM and 234 nM, respectively. For the same compound, the result in [7] was inactive. Also, in experiment [9], the outcome was Active.

On to `O=C1c2ccccc2-c2c1c1ccccc1c(=O)n2CCNCCNCCNCCn1c2c(c3ccccc3c1=O)C(=O)c1ccccc1-2`, for which the GI50 in [1] was 112 nM; in [2], 1150 nM; in [3], 1000 nM; in experiment [4], 275 nM; in [5], 17 nM; in experiment [6] it was 48 nM. Also, the GI50 in experiment [8] is 269 nM; in experiment [10] it was 331 nM. Also, in experiment [7], the outcome was inactive. In addition, the result in experiment [9] was Active.
